Data: the M2OR odorant receptor database

Experiments:
Conditions in all cases: stereoisomer not certain
OR2H2 (Homo sapiens) = target: T1, OR2H2 (Homo sapiens) (UniProt O95918)
T1 sequence (whole entry): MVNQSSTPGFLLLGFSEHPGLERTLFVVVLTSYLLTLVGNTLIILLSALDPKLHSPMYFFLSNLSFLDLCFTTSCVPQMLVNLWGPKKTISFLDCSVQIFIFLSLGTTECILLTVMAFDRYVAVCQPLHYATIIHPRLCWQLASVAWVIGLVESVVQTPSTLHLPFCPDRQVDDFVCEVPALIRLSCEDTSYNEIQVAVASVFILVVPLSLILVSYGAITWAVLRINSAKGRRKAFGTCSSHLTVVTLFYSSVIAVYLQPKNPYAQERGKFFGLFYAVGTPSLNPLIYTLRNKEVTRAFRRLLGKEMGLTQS
Summary of the method: (§1)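 Each entry records the cell line, G-protein, co-transfected protein and tags used. Methods varied with the source, often transient luciferase assays in mammalian cell lines. A receptor–molecule pair is called responsive (active) if the original authors judged its signal statistically different from baseline and non-responsive (inactive) otherwise.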

OR2J3 (Homo sapiens) = target: T2, OR2J3 (Homo sapiens) (UniProt O76001)
T2 sequence (whole entry): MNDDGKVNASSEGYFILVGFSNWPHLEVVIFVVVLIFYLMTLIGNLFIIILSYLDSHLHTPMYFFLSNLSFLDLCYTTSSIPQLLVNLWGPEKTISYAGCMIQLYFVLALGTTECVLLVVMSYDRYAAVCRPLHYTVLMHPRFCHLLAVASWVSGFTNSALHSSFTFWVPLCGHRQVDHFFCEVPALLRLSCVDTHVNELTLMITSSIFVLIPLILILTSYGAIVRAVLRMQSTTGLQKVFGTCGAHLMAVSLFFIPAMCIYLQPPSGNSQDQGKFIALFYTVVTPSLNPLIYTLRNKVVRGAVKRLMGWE
Summary of the method: as §1

OR2J3 [1] = test system: OR2J3
Summary of the method: as §1
Target sequence in this assay (as listed by the source): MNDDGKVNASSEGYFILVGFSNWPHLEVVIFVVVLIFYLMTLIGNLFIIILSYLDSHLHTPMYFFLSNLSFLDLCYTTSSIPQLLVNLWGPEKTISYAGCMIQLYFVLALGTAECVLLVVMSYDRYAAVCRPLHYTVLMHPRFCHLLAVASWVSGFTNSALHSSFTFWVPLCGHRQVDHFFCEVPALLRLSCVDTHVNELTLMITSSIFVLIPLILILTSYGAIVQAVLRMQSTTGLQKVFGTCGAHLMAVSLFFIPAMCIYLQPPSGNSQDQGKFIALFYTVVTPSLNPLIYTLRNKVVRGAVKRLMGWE

OR2J3 [2] = test system: OR2J3; remark: listed apart in the source
Summary of the method: as §1
Target sequence in this assay (as listed by the source): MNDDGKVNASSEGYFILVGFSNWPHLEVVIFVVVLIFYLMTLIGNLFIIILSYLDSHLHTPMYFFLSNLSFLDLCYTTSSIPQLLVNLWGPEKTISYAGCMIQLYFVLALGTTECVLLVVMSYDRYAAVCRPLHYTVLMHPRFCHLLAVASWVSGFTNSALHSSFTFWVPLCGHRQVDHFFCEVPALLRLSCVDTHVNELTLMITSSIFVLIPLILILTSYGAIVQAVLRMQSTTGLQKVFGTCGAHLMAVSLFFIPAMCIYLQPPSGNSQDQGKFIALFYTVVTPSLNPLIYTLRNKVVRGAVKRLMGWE

OR2J3 [3] = test system: OR2J3; remark: listed apart in the source
Summary of the method: as §1
Target sequence in this assay (as listed by the source): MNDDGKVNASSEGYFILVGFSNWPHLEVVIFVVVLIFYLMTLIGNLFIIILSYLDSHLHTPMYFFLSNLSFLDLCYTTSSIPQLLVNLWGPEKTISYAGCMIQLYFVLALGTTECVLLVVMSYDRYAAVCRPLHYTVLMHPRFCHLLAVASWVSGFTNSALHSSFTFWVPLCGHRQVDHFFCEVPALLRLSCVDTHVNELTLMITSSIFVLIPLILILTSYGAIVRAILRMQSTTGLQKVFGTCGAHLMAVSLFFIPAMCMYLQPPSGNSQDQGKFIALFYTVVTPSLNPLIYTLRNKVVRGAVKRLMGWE

OR2J3 [4] = test system: OR2J3; remark: listed apart in the source
Summary of the method: as §1
Target sequence in this assay (as listed by the source): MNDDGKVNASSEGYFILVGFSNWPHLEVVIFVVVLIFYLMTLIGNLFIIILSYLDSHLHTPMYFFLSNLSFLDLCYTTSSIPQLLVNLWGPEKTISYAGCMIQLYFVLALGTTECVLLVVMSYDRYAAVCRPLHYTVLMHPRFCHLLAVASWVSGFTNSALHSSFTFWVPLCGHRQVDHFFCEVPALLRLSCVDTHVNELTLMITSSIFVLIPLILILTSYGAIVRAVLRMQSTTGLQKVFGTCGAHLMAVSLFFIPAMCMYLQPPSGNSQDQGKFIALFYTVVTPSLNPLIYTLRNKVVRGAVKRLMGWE

OR2J2 (Homo sapiens) = target: T3, OR2J2 (Homo sapiens) (UniProt O76002)
T3 sequence (whole entry): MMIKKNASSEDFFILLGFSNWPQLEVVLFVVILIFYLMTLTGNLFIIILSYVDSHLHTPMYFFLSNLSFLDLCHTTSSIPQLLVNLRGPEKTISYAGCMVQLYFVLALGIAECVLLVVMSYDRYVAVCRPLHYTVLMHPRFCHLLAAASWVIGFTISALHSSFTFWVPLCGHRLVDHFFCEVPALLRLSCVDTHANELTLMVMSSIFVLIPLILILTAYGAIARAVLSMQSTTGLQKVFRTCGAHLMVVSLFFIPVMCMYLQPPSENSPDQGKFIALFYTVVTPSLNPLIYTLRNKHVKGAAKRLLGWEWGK
Summary of the method: as §1

OR2J2 [5] = test system: OR2J2
Summary of the method: as §1
Target sequence in this assay (as listed by the source): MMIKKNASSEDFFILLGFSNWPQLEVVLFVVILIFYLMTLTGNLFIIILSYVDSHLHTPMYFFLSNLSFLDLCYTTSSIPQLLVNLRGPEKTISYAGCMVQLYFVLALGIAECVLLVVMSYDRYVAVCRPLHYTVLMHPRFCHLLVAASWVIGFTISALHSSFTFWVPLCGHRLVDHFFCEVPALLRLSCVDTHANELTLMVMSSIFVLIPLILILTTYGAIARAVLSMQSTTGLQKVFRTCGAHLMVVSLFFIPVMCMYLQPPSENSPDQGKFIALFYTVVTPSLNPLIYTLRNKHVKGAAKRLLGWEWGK

OR2J2 [6] = test system: OR2J2; remark: listed apart in the source
Summary of the method: as §1
Target sequence in this assay (as listed by the source): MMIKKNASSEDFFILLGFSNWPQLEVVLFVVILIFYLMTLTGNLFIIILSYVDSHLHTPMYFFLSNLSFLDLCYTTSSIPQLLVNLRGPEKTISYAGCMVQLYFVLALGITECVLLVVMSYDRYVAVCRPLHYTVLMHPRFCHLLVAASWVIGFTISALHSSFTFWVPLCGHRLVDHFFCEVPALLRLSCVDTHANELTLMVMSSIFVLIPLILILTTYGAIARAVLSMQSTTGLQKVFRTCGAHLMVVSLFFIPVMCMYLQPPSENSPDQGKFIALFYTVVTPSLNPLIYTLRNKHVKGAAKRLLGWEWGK

OR2H1 (Homo sapiens) = OR2H1 (Homo sapiens) (UniProt Q9GZK4)
Sequence of OR2H1 (Homo sapiens) (Q9GZK4 whole entry): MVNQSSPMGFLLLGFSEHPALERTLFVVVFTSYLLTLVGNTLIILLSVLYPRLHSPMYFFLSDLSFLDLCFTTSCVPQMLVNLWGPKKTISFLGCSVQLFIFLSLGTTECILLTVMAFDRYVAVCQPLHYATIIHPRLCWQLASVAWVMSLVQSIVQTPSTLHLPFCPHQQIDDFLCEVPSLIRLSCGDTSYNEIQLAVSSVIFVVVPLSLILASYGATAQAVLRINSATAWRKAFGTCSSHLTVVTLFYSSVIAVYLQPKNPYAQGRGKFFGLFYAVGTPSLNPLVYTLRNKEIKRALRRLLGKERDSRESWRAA
Summary of the method: as §1

OR2H2 = test system: OR2H2
Sequence of OR2H2 (as listed by the source): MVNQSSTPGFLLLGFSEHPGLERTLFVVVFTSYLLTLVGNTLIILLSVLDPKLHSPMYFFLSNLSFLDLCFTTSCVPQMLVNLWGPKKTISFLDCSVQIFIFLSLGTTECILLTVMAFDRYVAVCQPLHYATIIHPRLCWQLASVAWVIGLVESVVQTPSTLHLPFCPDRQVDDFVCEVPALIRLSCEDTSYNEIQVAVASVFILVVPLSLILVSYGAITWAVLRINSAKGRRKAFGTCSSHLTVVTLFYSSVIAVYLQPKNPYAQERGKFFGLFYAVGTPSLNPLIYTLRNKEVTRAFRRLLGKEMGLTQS
Summary of the method: as §1

OR2J1 (Homo sapiens) = OR2J1 (Homo sapiens) (UniProt Q9GZK6)
Sequence of OR2J1 (Homo sapiens) (Q9GZK6 whole entry): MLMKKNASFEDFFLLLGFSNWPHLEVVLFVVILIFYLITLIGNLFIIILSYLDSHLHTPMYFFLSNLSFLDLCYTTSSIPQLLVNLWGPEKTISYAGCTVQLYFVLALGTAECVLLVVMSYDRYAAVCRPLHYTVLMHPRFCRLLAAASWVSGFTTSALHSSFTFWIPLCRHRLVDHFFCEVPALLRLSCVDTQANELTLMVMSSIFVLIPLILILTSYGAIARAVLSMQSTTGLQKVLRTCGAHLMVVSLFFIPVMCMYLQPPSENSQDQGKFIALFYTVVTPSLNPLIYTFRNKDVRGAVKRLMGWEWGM
Summary of the method: as §1

OR2J1 L14I V182A = test system: OR2J1 L14I V182A
Summary of the method: as §1

OR2K2 (Homo sapiens) = OR2K2 (Homo sapiens) (UniProt Q8NGT1)
Sequence of OR2K2 (Homo sapiens) (Q8NGT1 whole entry): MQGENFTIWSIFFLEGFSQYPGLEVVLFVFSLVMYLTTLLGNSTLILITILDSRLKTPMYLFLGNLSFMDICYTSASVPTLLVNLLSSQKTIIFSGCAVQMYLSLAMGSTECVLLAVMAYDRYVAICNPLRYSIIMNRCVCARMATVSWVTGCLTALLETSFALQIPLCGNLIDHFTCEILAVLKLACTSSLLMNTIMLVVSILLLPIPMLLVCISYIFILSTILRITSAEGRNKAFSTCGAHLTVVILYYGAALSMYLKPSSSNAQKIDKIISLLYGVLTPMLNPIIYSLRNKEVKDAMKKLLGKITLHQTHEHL
Summary of the method: as §1

OR2L13 (Homo sapiens) = target: T4, OR2L13 (Homo sapiens) (UniProt Q8N349)
T4 sequence (whole entry): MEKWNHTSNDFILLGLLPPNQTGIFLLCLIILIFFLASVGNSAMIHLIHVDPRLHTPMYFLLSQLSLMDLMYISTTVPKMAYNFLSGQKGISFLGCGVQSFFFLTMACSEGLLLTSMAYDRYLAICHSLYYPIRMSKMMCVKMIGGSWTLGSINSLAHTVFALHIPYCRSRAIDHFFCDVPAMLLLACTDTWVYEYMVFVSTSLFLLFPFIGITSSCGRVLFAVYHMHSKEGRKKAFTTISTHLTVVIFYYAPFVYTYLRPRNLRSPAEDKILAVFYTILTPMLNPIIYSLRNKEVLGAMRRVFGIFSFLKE
Summary of the method: as §1

OR2L2 (Homo sapiens) = OR2L2 (Homo sapiens) (UniProt Q8NH16)
Sequence of OR2L2 (Homo sapiens) (Q8NH16 whole entry): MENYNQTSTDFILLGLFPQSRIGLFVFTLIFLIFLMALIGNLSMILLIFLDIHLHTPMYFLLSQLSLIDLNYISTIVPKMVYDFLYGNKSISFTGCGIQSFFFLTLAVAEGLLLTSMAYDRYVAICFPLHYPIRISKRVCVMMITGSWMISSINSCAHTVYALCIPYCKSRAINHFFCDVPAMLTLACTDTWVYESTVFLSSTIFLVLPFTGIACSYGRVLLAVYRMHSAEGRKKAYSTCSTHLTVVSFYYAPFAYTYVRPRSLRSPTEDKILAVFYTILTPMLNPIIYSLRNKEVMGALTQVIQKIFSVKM
Summary of the method: as §1

OR2L3 (Homo sapiens) = OR2L3 (Homo sapiens) (UniProt Q8NG85)
Sequence of OR2L3 (Homo sapiens) (Q8NG85 whole entry): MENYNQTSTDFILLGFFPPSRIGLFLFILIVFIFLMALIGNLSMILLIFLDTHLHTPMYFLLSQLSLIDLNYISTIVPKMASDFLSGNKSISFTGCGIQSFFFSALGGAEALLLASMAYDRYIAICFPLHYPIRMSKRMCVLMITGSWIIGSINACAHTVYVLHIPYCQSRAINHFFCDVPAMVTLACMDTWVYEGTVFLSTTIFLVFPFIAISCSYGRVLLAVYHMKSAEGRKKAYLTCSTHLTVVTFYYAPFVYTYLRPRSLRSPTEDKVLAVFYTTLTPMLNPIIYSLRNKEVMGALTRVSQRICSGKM
Summary of the method: as §1

OR2L5 (Homo sapiens) = OR2L5 (Homo sapiens) (UniProt Q8NG80)
Sequence of OR2L5 (Homo sapiens) (Q8NG80 whole entry): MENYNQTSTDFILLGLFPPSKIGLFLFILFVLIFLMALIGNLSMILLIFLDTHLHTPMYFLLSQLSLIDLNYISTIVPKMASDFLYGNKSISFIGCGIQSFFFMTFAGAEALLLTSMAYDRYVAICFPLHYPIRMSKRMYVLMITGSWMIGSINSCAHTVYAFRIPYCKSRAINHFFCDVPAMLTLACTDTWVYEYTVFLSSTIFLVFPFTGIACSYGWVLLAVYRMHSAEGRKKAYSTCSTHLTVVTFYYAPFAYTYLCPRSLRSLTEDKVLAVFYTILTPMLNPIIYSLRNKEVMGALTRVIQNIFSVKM
Summary of the method: as §1

OR2L8 (Homo sapiens) = OR2L8 (Homo sapiens) (UniProt Q8NGY9)
Sequence of OR2L8 (Homo sapiens) (Q8NGY9 whole entry): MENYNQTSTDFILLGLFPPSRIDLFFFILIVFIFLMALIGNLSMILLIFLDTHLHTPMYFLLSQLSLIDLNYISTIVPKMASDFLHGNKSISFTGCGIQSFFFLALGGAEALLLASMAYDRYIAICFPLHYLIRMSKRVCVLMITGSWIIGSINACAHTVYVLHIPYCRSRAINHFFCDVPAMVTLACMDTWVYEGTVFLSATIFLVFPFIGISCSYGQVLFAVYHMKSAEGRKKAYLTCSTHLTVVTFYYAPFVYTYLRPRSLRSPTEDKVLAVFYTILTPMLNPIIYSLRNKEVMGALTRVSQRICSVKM
Summary of the method: as §1

OR2M2 (Homo sapiens) = OR2M2 (Homo sapiens) (UniProt Q96R28)
Sequence of OR2M2 (Homo sapiens) (Q96R28 whole entry): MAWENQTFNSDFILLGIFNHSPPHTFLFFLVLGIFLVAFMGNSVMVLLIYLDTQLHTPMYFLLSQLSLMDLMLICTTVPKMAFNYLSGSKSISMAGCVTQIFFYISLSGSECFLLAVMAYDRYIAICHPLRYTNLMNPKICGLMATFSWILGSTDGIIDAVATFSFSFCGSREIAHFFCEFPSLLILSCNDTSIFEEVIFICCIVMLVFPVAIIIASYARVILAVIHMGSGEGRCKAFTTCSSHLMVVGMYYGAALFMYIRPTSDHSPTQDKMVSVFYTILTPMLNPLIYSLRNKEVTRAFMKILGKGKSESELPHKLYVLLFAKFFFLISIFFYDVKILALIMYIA
Summary of the method: as §1

Measured: odorant receptor agonist call

O=CC=Cc1ccccc1
active: OR2J3 (Homo sapiens) | OR2J3 [1] | OR2J3 [2] | OR2J3 [3] | OR2J3 [4]
inactive: OR2H2 (Homo sapiens)

CCC1CCC(=O)O1 (stereo not given)
inactive: OR2J2 (Homo sapiens)

O=c1cc(O)c2ccccc2o1
inactive: OR2J2 (Homo sapiens)

CCCCOC(=O)c1ccccc1N
active: OR2J2 [5] | OR2J2 [6]

C=CCOC(=O)Cc1ccccc1
not listed: OR2J3 [1] | OR2J3 [2] | OR2J3 [4] | OR2J2 [5]
inactive: all other assays above

Cc1cccc(C)c1
inactive: OR2L13 (Homo sapiens)

C=CCc1ccccc1
inactive: OR2J2 (Homo sapiens)

Cc1c([N+](=O)[O-])c(C)c([N+](=O)[O-])c(C(C)(C)C)c1[N+](=O)[O-]
active: OR2J3 (Homo sapiens)
inactive: OR2H1 (Homo sapiens) | OR2H2 (Homo sapiens) | OR2J1 (Homo sapiens) | OR2J2 (Homo sapiens) | OR2K2 (Homo sapiens) | OR2L13 (Homo sapiens) | OR2L3 (Homo sapiens) | OR2L5 (Homo sapiens) | OR2L8 (Homo sapiens) | OR2M2 (Homo sapiens)

COc1ccc(C=O)cc1
inactive: OR2L13 (Homo sapiens)
